The values below come from ChEMBL document CHEMBL1149177, “Meta-substituted aryl(thio)ethers as potent partial agonists (or antagonists) for the histamine H3 receptor lacking a nitrogen atom in the side chain” (J Med Chem, 2004).

SMILES strings stand for the structures. pEC50, pKi: −log10 of the molar value. A value given as a limit tells only on which side of the number the result lay.

Histamine H3 receptor (Cavia porcellus), sequence (Q9JI35 whole entry): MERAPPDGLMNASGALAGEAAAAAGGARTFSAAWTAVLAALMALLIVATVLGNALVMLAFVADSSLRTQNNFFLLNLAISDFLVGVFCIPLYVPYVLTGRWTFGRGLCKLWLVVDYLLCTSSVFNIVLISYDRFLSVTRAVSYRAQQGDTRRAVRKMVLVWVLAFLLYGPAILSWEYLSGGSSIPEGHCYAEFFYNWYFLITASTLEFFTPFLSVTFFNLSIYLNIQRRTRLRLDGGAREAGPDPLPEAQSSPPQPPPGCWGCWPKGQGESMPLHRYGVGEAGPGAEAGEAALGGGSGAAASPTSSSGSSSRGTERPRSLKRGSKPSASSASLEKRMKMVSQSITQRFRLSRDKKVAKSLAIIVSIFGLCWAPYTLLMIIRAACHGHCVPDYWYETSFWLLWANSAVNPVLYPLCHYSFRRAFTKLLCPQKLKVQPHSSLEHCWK
Histamine H3 receptor (Rattus norvegicus), sequence (Q9QYN8 whole entry): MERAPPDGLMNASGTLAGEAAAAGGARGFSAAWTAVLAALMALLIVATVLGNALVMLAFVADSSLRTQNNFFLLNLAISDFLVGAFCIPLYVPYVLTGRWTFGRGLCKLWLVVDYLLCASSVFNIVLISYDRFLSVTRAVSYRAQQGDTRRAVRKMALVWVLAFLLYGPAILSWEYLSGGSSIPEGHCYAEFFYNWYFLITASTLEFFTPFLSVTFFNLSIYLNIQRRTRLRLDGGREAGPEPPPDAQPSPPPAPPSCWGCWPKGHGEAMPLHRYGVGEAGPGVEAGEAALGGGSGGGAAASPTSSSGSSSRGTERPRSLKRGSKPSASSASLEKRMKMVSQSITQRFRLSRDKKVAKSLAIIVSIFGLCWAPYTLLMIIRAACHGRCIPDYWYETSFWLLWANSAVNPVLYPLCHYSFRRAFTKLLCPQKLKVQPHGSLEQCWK

The target in one assay is Histamine H3 receptor (Mus musculus) (UniProt P58406). The experiment in a line: Activity against Histamine H3 receptor mediated inhibition of [3H]norepinephrine release from mouse brain; Partial agonist. The following applies: filed as partial agonist. The assay is classed as functional.
Histamine H3 receptor (Mus musculus), sequence (P58406 whole entry): as the sequence (Q9QYN8 whole entry) above, with T15A, A286T, A290G, R387H, I389V counted along it
As to `N=C(N)SCCc1c[nH]cn1`, the Activity result was “Partial agonist”.

For the compound `NCCCCCc1c[nH]cn1`, the Activity entry is “Partial agonist”.

As to `c1nc(CC2CCNCC2)c[nH]1`, the Activity entry was “Partial agonist”.

Take `N=C(N)CCCc1c[nH]cn1`: the Activity entry was “Partial agonist”.

Regarding `C[C@H]1NCC[C@@H]1c1c[nH]cn1`, the Activity entry is “Partial agonist”.

As to `C[C@@H](N)Cc1c[nH]cn1`, the Activity entry was “Partial agonist”.

In the case of `NCC[C@@H]1C[C@@H]1c1c[nH]cn1`, the Activity result was “Partial agonist”.

As to `NC[C@H]1CC[C@H](c2c[nH]cn2)O1`, the Activity result is “Partial agonist”.

The species entered for the next assay is Mus musculus. Briefly: Intrinsic activity was determined inhibition of brain N-mehtylhistamine formation in mice relative to imetit. The assay is classed as functional.
Conditions: not given
In short, it runs like this: (§1)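 Oxalate salt given orally as solution or suspension in 1% methylcellulose to groups of 6–12 male Swiss mice (18–22 g); doses 0.15–30 mg/kg. Cerebral cortex taken 90 min later, homogenized in ice-cold 0.4 N perchloric acid, Nτ-methylhistamine measured by radioimmunoassay. Agonist maxima referenced to imetit 10 mg/kg; antagonist maxima to thioperamide 10 mg/kg; ED50 as free base.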
`FC(F)(F)c1cc(OCCCc2c[nH]cn2)cc(C(F)(F)F)c1`: the Intrinsic activity amounted to 0.

On to `CC(C)(C)c1cccc(OCCCc2c[nH]cn2)c1`, for which the Intrinsic activity is 0.78.

`CC(=O)c1cccc(OCCCc2c[nH]cn2)c1`: the Intrinsic activity was found to be 0.9.

For `FC(F)(F)c1cccc(OCCCc2c[nH]cn2)c1`, the Intrinsic activity was 1.

Compound `CC(C)c1cccc(OCCCc2c[nH]cn2)c1` came in with an Intrinsic activity of 0.82.

With `CCc1cccc(OCCCc2c[nH]cn2)c1`, the Intrinsic activity worked out at 0.85.

In turn, `FC(F)(F)c1ccc(OCCCc2c[nH]cn2)cc1` returned an Intrinsic activity of 0.

In the case of `N#Cc1ccc(OCCCc2c[nH]cn2)cc1`, the Intrinsic activity came out at 0.

For `FC(F)(F)c1cccc(CCCCc2c[nH]cn2)c1`, the Intrinsic activity was found to be 0.

In turn, `O=[N+]([O-])c1cccc(OCCCc2c[nH]cn2)c1` displayed an Intrinsic activity of 0.61.

Compound `FC(F)(F)c1cccc(SCCc2c[nH]cn2)c1` returned an Intrinsic activity of 0.7.

As to `FC(F)(F)c1cccc(OCCCCc2c[nH]cn2)c1`, the Intrinsic activity stood at 0.7.

The target of the next assay is Histamine H3 receptor (Rattus norvegicus, UniProt Q9QYN8). Briefly: In vitro inhibitory activity against histamine H3 receptor using [3H]histamine as radioligand from rat cerebral cortex synaptosomes.
Histamine H3 receptor, sequence (Q9QYN8 whole entry): as the sequence (Q9QYN8 whole entry) above
Conditions: not given
It counts as subcellular, Brain. In short, it runs like this: (§2)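 Rat cerebral cortex synaptosomes preincubated 30 min at 37 °C with L-[3H]histidine to label histamine stores; K+-evoked depolarization-induced [3H]histamine release measured. Intrinsic activity taken as maximal inhibition by test substance relative to that from histamine (1 μM). Antagonism read as blockade of the histamine effect, expressed as Ki.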
In the case of `FC(F)(F)c1cc(OCCCc2c[nH]cn2)cc(C(F)(F)F)c1`, the negative logarithm of the Ki (pKi) (as a rule, −log10 of the Ki, conventionally taken in molar units) is 6.94.

As for `CC(C)c1cccc(OCCCc2cnc[nH]2)c1`, the pKi was 7.54.

The compound `FC(F)(F)c1cccc(OCCc2c[nH]cn2)c1` had a pKi of 7.74.

`FC(F)(F)c1cccc(OCCCc2c[nH]cn2)c1` had a negative logarithm of the Ki (pKi) of 8.08.

For the compound `Cc1cccc(OCCCc2cnc[nH]2)c1`, the negative logarithm of the Ki (pKi) was 7.43.

For `O=[N+]([O-])c1cccc(OCCCc2cnc[nH]2)c1`, the pKi was 8.03.

For `N#Cc1cccc(OCCCc2cnc[nH]2)c1`, the pKi was 6.97.

As to `FC(F)(F)c1cccc(SCCCc2c[nH]cn2)c1`, the pKi is 7.42.

As for `CC(C)(C)c1cccc(OCCCc2cnc[nH]2)c1`, the pKi is 7.66.

With `FC(F)(F)c1ccccc1OCCCc1c[nH]cn1`, the pKi is ~6.30.

Compound `FC(F)(F)c1cccc(CCCCc2c[nH]cn2)c1` had a pKi of 7.42.

`CC(=O)c1cccc(OCCCc2cnc[nH]2)c1` had a negative logarithm of the Ki (pKi) of 7.70.

Compound `CCc1cccc(OCCCc2cnc[nH]2)c1` had a negative logarithm of the Ki (pKi) of 7.82.

For the compound `Brc1cccc(OCCCc2cnc[nH]2)c1`, the pKi is 7.72.

The species entered for a further assay is Cavia porcellus. Briefly: Tested for activity of compound against neurogenic contractions of guinea pig jejunum; Potent antagonist. The conditions noted are these: filed as antagonist. The assay is classed as functional.
Consider `N=C(N)SCCc1c[nH]cn1`, for which the Activity entry was “Antagonist”.

On to `NCCCCCc1c[nH]cn1`, for which the Activity entry was “Antagonist”.

In the case of `c1nc(CC2CCNCC2)c[nH]1`, the Activity entry is “Antagonist”.

Regarding `N=C(N)CCCc1c[nH]cn1`, the Activity entry was “Antagonist”.

As to `C[C@H]1NCC[C@@H]1c1c[nH]cn1`, the Activity entry is “Antagonist”.

As for `C[C@@H](N)Cc1c[nH]cn1`, the Activity result is “Antagonist”.

On to `NCC[C@@H]1C[C@@H]1c1c[nH]cn1`, for which the Activity result was “Antagonist”.

Consider `NC[C@H]1CC[C@H](c2c[nH]cn2)O1`, for which the Activity entry is “Antagonist”.

The species entered for another assay is Rattus norvegicus. Briefly: In vitro effective concentration of compound required to reduce histamine release from rat synaptosomes. The conditions noted are these: Brain. The assay is classed as functional. In short, it runs like this:
as §2
`FC(F)(F)c1cccc(OCCCc2c[nH]cn2)c1`: the pEC50 (commonly the negative decadic logarithm of the EC50, by convention in mol/L) is 7.01.

The target in a further assay is Histamine H3 receptor (Homo sapiens) (UniProt Q9Y5N1). The experiment in a line: Agonistic activity against histamine H3 receptor; Partial agonist. The assay is classed as functional. The following applies: filed as partial agonist.
Histamine H3 receptor (Homo sapiens), sequence (Q9Y5N1 whole entry): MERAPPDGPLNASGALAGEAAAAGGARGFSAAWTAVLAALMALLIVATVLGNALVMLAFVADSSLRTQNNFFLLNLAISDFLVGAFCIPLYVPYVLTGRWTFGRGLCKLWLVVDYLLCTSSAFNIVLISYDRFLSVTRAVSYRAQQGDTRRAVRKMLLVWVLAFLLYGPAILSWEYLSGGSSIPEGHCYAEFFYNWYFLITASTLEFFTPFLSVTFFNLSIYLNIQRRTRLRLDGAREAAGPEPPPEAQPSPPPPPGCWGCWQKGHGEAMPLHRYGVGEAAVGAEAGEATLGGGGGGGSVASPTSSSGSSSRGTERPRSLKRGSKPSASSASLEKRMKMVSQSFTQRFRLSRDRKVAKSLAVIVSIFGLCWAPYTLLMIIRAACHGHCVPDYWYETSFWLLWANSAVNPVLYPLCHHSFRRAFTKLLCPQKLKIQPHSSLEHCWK
On to `Ic1ccc(COCCCc2c[nH]cn2)cc1`, for which the Activity entry was “Partial agonist”.

A further assay shares this target. Briefly: Tested in vivo for activity against histamine H3 receptor; Full agonist. It counts as functional, organism-based. The following applies: filed as agonist. In short, it runs like this:
as §1
Take `CC(C)(C)CCOCCCc1c[nH]cn1`: the Activity entry is “Agonist”.

As for `CC(C)CCOCCCc1c[nH]cn1`, the Activity result was “Agonist”.

The subject of another assay is Mus musculus. The experiment in a line: In vivo inhibition of brain N-methyl-histamine formation in mice when administered perorally in presence of oxalate salt. It counts as functional. The following applies: po. In short, it runs like this: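 Male Swiss mice (18–22 g), groups of 6–12, given oxalate salt orally as solution or suspension in 1% methylcellulose. Cerebral cortex taken 90 min after dosing, homogenized in ice-cold 0.4 N perchloric acid. Nτ-methylhistamine measured by radioimmunoassay. Agonist maximal effect referenced to imetit 10 mg/kg; antagonist maximal effect referenced to thioperamide 10 mg/kg. ED50 given as free base.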
Consider `FC(F)(F)c1cc(OCCCc2c[nH]cn2)cc(C(F)(F)F)c1`, for which the median effective dose (ED50) – broadly, the dose at which the effect has come halfway, by size or by number of responders – turned out to be 4.8 mg/kg.

For `CC(C)(C)c1cccc(OCCCc2c[nH]cn2)c1`, the ED50 was found to be 0.8 mg/kg.

Regarding `CC(=O)c1cccc(OCCCc2c[nH]cn2)c1`, the ED50 stood at 0.4 mg/kg.

As for `FC(F)(F)c1cccc(OCCc2c[nH]cn2)c1`, the ED50 is < 10 mg/kg.

For `FC(F)(F)c1cccc(OCCCc2c[nH]cn2)c1`, the ED50 was found to be 0.6 mg/kg.

As for `Cc1cccc(OCCCc2cnc[nH]2)c1`, the ED50 was > 10 mg/kg.

For `CC(C)c1cccc(OCCCc2c[nH]cn2)c1`, the median effective dose (ED50) was 0.5 mg/kg.

On to `CCc1cccc(OCCCc2c[nH]cn2)c1`, for which the ED50 was ~1 mg/kg.

Take `c1ccc(OCCCc2c[nH]cn2)cc1`: the ED50 is > 10 mg/kg.

For `FC(F)(F)c1ccc(OCCCc2c[nH]cn2)cc1`, the ED50 was found to be 0.6 mg/kg.

With `N#Cc1cccc(OCCCc2cnc[nH]2)c1`, the ED50 was > 10 mg/kg.

Turning to `Brc1cccc(OCCCc2c[nH]cn2)c1`, the ED50 was > 10 mg/kg.

For the compound `S=C(NC1CCCCC1)N1CCC(c2cnc[nH]2)CC1` [THIOPERAMIDE], the ED50 came out at 1 mg/kg.

Consider `FC(F)(F)c1cccc(SCCCc2c[nH]cn2)c1`, for which the ED50 is > 10 mg/kg.

Regarding `FC(F)(F)c1ccccc1OCCCc1c[nH]cn1`, the ED50 is > 10 mg/kg.

As for `N#Cc1ccc(OCCCc2c[nH]cn2)cc1`, the ED50 worked out at 0.54 mg/kg.

Take `FC(F)(F)c1cccc(CCCCc2c[nH]cn2)c1`: the ED50 is 6.5 mg/kg.

For the compound `O=[N+]([O-])c1cccc(OCCCc2c[nH]cn2)c1`, the ED50 is 1.1 mg/kg.

For `FC(F)(F)c1cccc(SCCc2c[nH]cn2)c1`, the ED50 was 0.94 mg/kg.

Another assay addresses Histamine H3 receptor (Rattus norvegicus) (UniProt Q9QYN8). The experiment in a line: In vitro activity against histamine H3 receptor in rat synaptosomes; Partial agonist. The following applies: Brain; filed as partial agonist. It counts as functional, subcellular. The procedure, abridged: as §2
Consider `CC(C)CCOCCCc1c[nH]cn1`, for which the Activity result was “Partial agonist”.

Another assay has the same target. Briefly: In vitro intrinsic activity against histamine H3 receptor using [3H]histamine as radioligand from rat cerebral cortex synaptosomes with respect to histamine; No detectable agonism. The following applies: Brain. It counts as functional, subcellular. In short, it runs like this: as §2
`FC(F)(F)c1cccc(OCCCc2c[nH]cn2)c1` showed an Intrinsic activity of 0.4.

On to `Brc1cccc(OCCCc2c[nH]cn2)c1`, for which the Intrinsic activity is < 0.1.

In another assay the target is Histamine H3 receptor (Homo sapiens) (UniProt Q9Y5N1). Briefly: Tested for activity against histamine H3 receptor; Weak antagonist. It counts as functional. The following applies: filed as antagonist.
With `CC(C)NC(=O)OCCCc1c[nH]cn1`, the Activity entry is on record as “Partial antagonist”.

Another assay concerns the target Histamine H3 receptor (Cavia porcellus) (UniProt Q9JI35). The experiment in a line: Tested for activity of compound against histamine H3 receptor in guinea pig ileum; Antagonist. The following applies: filed as antagonist. It counts as functional, tissue-based.
For the compound `CC(C)(C)CNC(=O)OCCCc1c[nH]cn1`, the Activity entry is “Antagonist”.

In the case of `CC(C)(C)NC(=O)OCCCc1c[nH]cn1`, the Activity entry was “Antagonist”.

For `CC(NC(=O)OCCCc1c[nH]cn1)C(C)(C)C` (stereo not drawn), the Activity entry was “Antagonist”.

Regarding `CC(C)NC(=O)OCCCc1c[nH]cn1`, the Activity entry was “Antagonist”.

As for `CC(C)CNC(=O)OCCCc1c[nH]cn1`, the Activity entry was “Antagonist”.

Another assay concerns the target Histamine H3 receptor (Mus musculus) (UniProt P58406). The experiment in a line: Tested for activity against histamine H3 receptor in vivo in mice; Weak agonist. The following applies: filed as partial agonist. The assay is classed as functional, organism-based. In short, it runs like this:
as §1
Take `CC(C)(C)NC(=O)OCCCc1c[nH]cn1`: the Activity result is “Partial agonist”.

A further assay concerns the target Histamine H3 receptor (Cavia porcellus) (UniProt Q9JI35). Briefly: In vitro activity against histamine H3 receptor in guinea pig ileum; Antagonist. It counts as functional, tissue-based. The following applies: filed as antagonist.
With `CC(C)CCOCCCc1c[nH]cn1`, the Activity entry is “Antagonist”.

A further assay has as its target Histamine H3 receptor (Rattus norvegicus) (UniProt Q9QYN8). The experiment in a line: In vitro intrinsic activity against histamine H3 receptor using [3H]histamine as radioligand from rat cerebral cortex synaptosomes with respect to histamine. It counts as subcellular. The following applies: Brain. In short, it runs like this:
as §2
For `CC(C)(C)c1cccc(OCCCc2c[nH]cn2)c1`, the Intrinsic activity was 0.28.

For `CC(=O)c1cccc(OCCCc2c[nH]cn2)c1`, the Intrinsic activity turned out to be 0.15.

`CC(C)c1cccc(OCCCc2c[nH]cn2)c1` had an Intrinsic activity of 0.3.

In turn, `CCc1cccc(OCCCc2c[nH]cn2)c1` registered an Intrinsic activity of 0.2.

For the compound `O=[N+]([O-])c1cccc(OCCCc2c[nH]cn2)c1`, the Intrinsic activity worked out at 0.1.

With `FC(F)(F)c1cccc(SCCc2c[nH]cn2)c1`, the Intrinsic activity worked out at 0.4.

For a further assay, the system named is Mus musculus. Briefly: In vivo Intrinsic activity inhibition of brain N-mehtylhistamine formation in mice relative to imetit; Antagonist. It counts as functional.
Conditions: not given
In short, it runs like this: as §1
`FC(F)(F)c1cccc(OCCc2c[nH]cn2)c1`: the Intrinsic activity is recorded as 0.
